Sequences and labels used below:
B1: tRNA (parent)
chain: GUUCCGUUGGCGUAAUGGUAACGCGUCUCCCUCCUAAGGAGAAGACUGCGGGUUCGAGUCCCGUACGGAACG

This sample holds only a part of the variants without activity.

In this data set the parent is B1. As to the kind of experiment: yeast fitness relative to wild type (ratio to wild type); higher = fitter; tRNA-Arg(CCU), competitive growth, 37 C, YPD. The method, boiled down: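 Start and end populations of a pooled competition were compared by 100-nucleotide paired-end sequencing of gene amplicons. The Saccharomyces cerevisiae strains carried tRNA-Arg(CCU) gene variants at the native genomic locus, synthesised with a 3% per-site mutation rate at 69 sites, and competed in YPD at 37°C for 24 hours in six parallel replicates. Darwinian fitness relative to wild type was based on the change in genotype frequencies. Genotypes required ≥ 100 starting reads, and estimates < 0.5 were set to 0.5.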
In the case of GUUCCGUUGGCAUAGUGGUAAAGCGUCUCCCUCCUAAGGAGAAGACUGCGGGUUCGAGUCCCGUACGGAACG [G12A A15G C22A], the yeast fitness came out at 0.705.

As to GUUCCGUUGGCAUAGUGGUAACGCGUCUCCCUCCUAAGGAGAAGACUGUGGGUUCGAGUCCCGUCCGGAGCG [G12A A15G C49U A65C A70G], the yeast fitness was not above 0.5.

On to GUUCCGUUGGCAUCAUGGUAACGCGUCUCCCUCCUAAGGAGAAGACUGCCGGUUCGAGUCCCGUACGGAACG [G12A A14C G50C], for which the yeast fitness came out at 0.535.

For the variant GUUCCGUUGGUGUAAUGGUAACGCGUCUCCCUCCUAAGGAGAAGACUGCGGGUUCGAGCCCCGUACGGAACG [C11U U59C], the yeast fitness came out at 0.937.

GUUCCGUUGGUGUAAUGGUAACGCGUCUCCCUCCUAAGGAGAAGACUGCGGGUUCGAGGCCCGUACGGAACG [C11U U59G]: the yeast fitness came out at 0.786.

Turning to GUUCCGUUGGUGUAAUGGUAACGCGUCUCCCACAUAAGGAGACGACUGCGGGUUCGAGUCUCGUACGAAACG [C11U U32A C34A A43C C61U G68A], the yeast fitness is not above 0.5.

On to GUUCCGUUGGCAUGAUGGUAACGCGUCUCCCUCCUUAGGAGAAGAAUGCGGGUUCGAGUCCCGUACGGAACG [G12A A14G A36U C46A], for which the yeast fitness is not above 0.5.

On to GUUCCGUUGGCAUACUGGUAACGCGUGUCCCUCCUAAGGAGAAGACUGGGGGUUCGAGUCCCGUACGGAACG [G12A A15C C27G C49G], for which the yeast fitness is not above 0.5.

In the case of GUUCCGUUGGCAUCAUGGUAACGCGUCUCCCUCUUAGGGAGAAGACUGCGGGUUCGAGUCCCGUACGGAACG [G12A A14C C34U A37G], the yeast fitness was not above 0.5.

As for GUUCCGUUGGCAUACUGGUAACGCGUCUCCCUCCUAAGGAGAAGACUGCGGGUUCGAGUCCUGUAGGGAGCG [G12A A15C C62U C66G A70G], the yeast fitness stood at 0.562.

As to GUUCCGUUGGUGUAAUGGUAACGCGUCUCCCUCCAAAAGAGAAGACUGCGGAUUCCAGUCCCGUACGGAACG [C11U U35A G38A G52A G56C], the yeast fitness was not above 0.5.

In the case of GUUCCGUUGGUGUAAUGGUAACGCGUCUCCCUCCUAAGGAGAAGACUGCGGGUUCGAGACCCGGACGGAACG [C11U U59A U64G], the yeast fitness is not above 0.5.

On to GUUCCGUUGGUGUAAUGGUAACGCGUCUCCCUCCUAAGGAGAAGACCACGGGUUCAAGUCCCGUACGGAACG [C11U U47C G48A G56A], for which the yeast fitness was not above 0.5.

With GUUCCGUUGGCAUAGUGGUAACGCGUCUCCCUCCUAAGGAGAAGACUGCGGGUUCGAGUCCCGUCCGGAGCG [G12A A15G A65C A70G], the yeast fitness is not above 0.5.

In the case of GUUCCGUUGGUGUAAUGGUAACGCGUCUCCCUCCAAAAGAGAAGACUGCGGGUUCGAGUCCCGUACGGAACG [C11U U35A G38A], the yeast fitness was 0.51.

Take GUUCCGUUGGCAUAGUGGUAACGCGUCUCCAUCCUAAGGAGAAGACUGCGGGUUCGAGUCCCGUACGGAACG [G12A A15G C31A]: the yeast fitness is not above 0.5.

With GUUCCGUUGGUGUAAUGGUAACGCGUCGACCUCCUAAGGAGAAGACUGCGGGUUCGAGUCCCGUACGGAACG [C11U U28G C29A], the yeast fitness is not above 0.5.

For the variant GUUCCGUUGGUGUAAUGGUAACGCGUCUCCCUCCAAAAGAGAAGACUGCGGGUUCGAGUCACGUACGGAACG [C11U U35A G38A C61A], the yeast fitness was not above 0.5.

As for GUUCCGUUGGCAUACUGGUAACGCGUCUCCUUCCUAAGGAGAAGACUGCGGGUUCGAGUCCUGUAGGGAGCG [G12A A15C C31U C62U C66G A70G], the yeast fitness is not above 0.5.

GUUCCGUUGGUGUAAUGGUAACGCGUCUCCCUCCCUAGGAGAAGAUUGCGGGUUCGAGUCCCGUACGGAACG [C11U U35C A36U C46U]: the yeast fitness stood at 0.75.

As to GUUCCGUUGGUGUAAUGGUAACGCGUCUCCCUCCCAAGGAGAAGACUGCGGGUUCGAGUCCCGUACGGAACG [C11U U35C], the yeast fitness is 0.7.

In the case of GUUCCGUUGGUGUAAUGGUAACGCGUCUCCCUCCUAAGGAGAAGACUGCGGGUACGAGUCCUGUACGGAACG [C11U U54A C62U], the yeast fitness was not above 0.5.

In the case of GUUCCGUUGGUGUAAUGGUAACGCGUCUCCCUCCGAAGGAGAAGACAACGGGUUCGAGUCCCGUUCGGAACG [C11U U35G U47A G48A A65U], the yeast fitness is not above 0.5.

GUUCCGUUGGUGUAAUGGUAACGCGUCCGCCUCCUAAGCAGAAGACUGCGGGUUCGAGUCCCGUACGGAACG [C11U U28C C29G G39C]: the yeast fitness was not above 0.5.

For GUUCCGUUGGUGUAAUGGUAACGCGUCUCCCUCCUAAGGAGAAGACUGCGGGUUCGAGUCCCGCGCGGAACG [C11U U64C A65G], the yeast fitness came out at 0.667.

Consider GUUCCGUUGGUGUAAUGGUAACGCGUCUCCCACCUAAGGAGAAGACUGCAAGUUCCAGUCGCGUACGGAACG [C11U U32A G50A G51A G56C C61G], for which the yeast fitness is not above 0.5.

GUUCCGUUGGUGUAAUGGUAACGCGUCUCCCUCCUAAGGAGAAGACUGCGGGUUCGAGACCCGUAGGGAACG [C11U U59A C66G]: the yeast fitness was not above 0.5.

In the case of GUUCCGUUGGUGUAAUGGUAACGCGUCUCCCGCCUAAGGAGAAGACUGCGGGUUCGAGCCCCGUACGGAACG [C11U U32G U59C], the yeast fitness was not above 0.5.

As for GUUCCGUUGGCAUAGUGGUAACGCGUCUCCCUCCUAAGGAGAAGACUGCGGGUUCGAGUCCCGUGCGGAACG [G12A A15G A65G], the yeast fitness is 0.541.

Regarding GUUCCGUUGGCAUAUUGGUAACGCGUCUCCCUCCUAAGGAGAAGACUGCGGGUUCGAGUCCCGUACGGAACG [G12A A15U], the yeast fitness came to 0.782.

GUUCCGUUGGCAUAGUGGUAACGCGUCUCCCUCCUAAGGAGAAGACUGCGGGUUCGAGUCCCGUACGGAACG [G12A A15G]: the yeast fitness worked out at 0.843.

As to GUUCCGUUGGCAUAGUGGUAACGCGUCUCCCUCCUAAGGAGAAGACUGCGGGUGCGAGUCCCGUACGGAACG [G12A A15G U54G], the yeast fitness is not above 0.5.

For the variant GUUCCGUUGGUGUAAUGGUAACGCGUCUCCCUCCUAAGGAGAAGACUGCGGGAUCGAGUCCCGUACGGAACG [C11U U53A], the yeast fitness is 0.751.

For the variant GUUCCGUUGGUGUAAUGGUAACGCGUCUCCCUCCUAAGGAGAAGACUGCGGGGUCGAGUCCCGUACGGAACG [C11U U53G], the yeast fitness was 0.608.

With GUUCCGUUGGCAUCAUGGUAACGCGUCUCCUUCCUAAGGAGAAGACUGGGGGUUCGAGUACCGUACGGAACG [G12A A14C C31U C49G C60A], the yeast fitness is not above 0.5.

Regarding GUUCCGUUGGUGUAAUGGUAACGCGUCUCCCACCUAAGGAGCAGACUGCGGGUUCGAGUCCCGUACGGAACG [C11U U32A A42C], the yeast fitness turned out to be 0.545.

Consider GUUCCGUUGGCAUUAUGGUAACGCGUCUCCCUCCUAAGGAGAAGACUGCGGGUACGUGUCCCGUACGGAACG [G12A A14U U54A A57U], for which the yeast fitness is not above 0.5.

These data come from the RNAGym collection of RNA variant scans (doi:10.1126/science.aae0568).
